{
  "source": "ChEMBL document CHEMBL4118021",
  "about": "“Studies of TAK1-centered polypharmacology with novel covalent TAK1 inhibitors” (Bioorg Med Chem, 2017)",
  "key": {"[1]": {"molecular_target": "Eukaryotic translation initiation factor 6 (Homo sapiens) (UniProt P56537)", "assay": "Binding affinity to EIF6 in human NCI-H358 cells at 1 uM by mass spectrometry based pull down assay", "type": "cell-based"}, "[2]": {"molecular_target": "Eukaryotic translation initiation factor 3 subunit I (Homo sapiens) (UniProt Q13347)", "assay": "Binding affinity to EIF3I in human NCI-H23 cells at 1 uM by mass spectrometry based pull down assay", "type": "cell-based"}, "[3]": {"molecular_target": "Small ribosomal subunit protein mS23 (Homo sapiens) (UniProt Q9Y3D9)", "assay": "Binding affinity to MRPS23 in human NCI-H358 cells at 1 uM by mass spectrometry based pull down assay", "type": "cell-based"}, "[4]": {"molecular_target": "Constitutive coactivator of PPAR-gamma-like protein 1 (Homo sapiens) (UniProt Q9NZB2)", "sequence (Q9NZB2 whole entry)": "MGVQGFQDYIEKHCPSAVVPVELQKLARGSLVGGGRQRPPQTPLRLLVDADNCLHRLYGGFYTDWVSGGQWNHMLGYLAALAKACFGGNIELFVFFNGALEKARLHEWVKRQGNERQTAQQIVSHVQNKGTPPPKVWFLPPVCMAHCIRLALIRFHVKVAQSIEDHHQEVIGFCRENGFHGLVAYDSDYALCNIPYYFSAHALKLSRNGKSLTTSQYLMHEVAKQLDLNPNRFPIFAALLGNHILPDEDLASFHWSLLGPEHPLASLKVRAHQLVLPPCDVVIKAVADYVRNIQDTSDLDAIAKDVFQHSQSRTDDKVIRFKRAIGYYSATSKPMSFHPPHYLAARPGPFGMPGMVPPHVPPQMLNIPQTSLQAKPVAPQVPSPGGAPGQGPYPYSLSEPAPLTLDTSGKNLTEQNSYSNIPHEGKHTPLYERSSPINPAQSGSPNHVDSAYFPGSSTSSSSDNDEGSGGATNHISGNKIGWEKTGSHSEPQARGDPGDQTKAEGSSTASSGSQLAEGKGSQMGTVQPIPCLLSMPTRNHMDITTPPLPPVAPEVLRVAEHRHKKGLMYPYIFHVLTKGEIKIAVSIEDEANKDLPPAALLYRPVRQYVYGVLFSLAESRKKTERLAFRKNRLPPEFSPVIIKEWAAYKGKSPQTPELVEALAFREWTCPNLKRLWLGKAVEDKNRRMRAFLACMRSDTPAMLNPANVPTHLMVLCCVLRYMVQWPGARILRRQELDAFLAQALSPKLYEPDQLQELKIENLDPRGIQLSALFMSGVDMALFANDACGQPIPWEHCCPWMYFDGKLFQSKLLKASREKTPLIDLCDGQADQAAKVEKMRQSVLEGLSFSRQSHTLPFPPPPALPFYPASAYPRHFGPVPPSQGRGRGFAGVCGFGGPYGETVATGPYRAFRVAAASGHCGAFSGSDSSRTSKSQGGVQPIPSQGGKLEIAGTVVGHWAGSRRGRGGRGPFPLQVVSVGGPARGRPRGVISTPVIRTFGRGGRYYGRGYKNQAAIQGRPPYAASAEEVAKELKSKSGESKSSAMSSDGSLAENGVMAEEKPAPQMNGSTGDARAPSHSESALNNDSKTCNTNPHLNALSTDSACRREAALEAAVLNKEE", "assay": "Binding affinity to FAM120A in human NCI-H358 cells at 1 uM by mass spectrometry based pull down assay", "type": "cell-based"}, "[5]": {"molecular_target": "Signal recognition particle subunit SRP54 (Homo sapiens) (UniProt P61011)", "sequence (P61011 whole entry)": "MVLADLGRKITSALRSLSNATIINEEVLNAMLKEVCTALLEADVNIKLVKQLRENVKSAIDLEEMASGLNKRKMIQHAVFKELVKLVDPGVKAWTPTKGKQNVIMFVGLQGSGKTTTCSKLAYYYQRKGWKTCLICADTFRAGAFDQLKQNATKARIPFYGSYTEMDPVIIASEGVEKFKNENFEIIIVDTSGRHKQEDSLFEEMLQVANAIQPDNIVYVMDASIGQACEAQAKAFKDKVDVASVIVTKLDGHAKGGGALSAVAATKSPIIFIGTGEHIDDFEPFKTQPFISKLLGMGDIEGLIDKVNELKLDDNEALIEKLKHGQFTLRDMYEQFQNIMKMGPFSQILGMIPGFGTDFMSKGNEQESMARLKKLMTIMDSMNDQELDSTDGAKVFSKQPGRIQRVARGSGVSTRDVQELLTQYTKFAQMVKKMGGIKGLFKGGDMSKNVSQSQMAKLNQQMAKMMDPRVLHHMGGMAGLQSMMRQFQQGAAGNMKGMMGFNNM", "assay": "Binding affinity to SRP54 in human NCI-H358 cells at 1 uM by mass spectrometry based pull down assay", "type": "cell-based"}, "[6]": {"molecular_target": "Protein phosphatase 1G (Homo sapiens) (UniProt O15355)", "sequence (O15355 whole entry)": "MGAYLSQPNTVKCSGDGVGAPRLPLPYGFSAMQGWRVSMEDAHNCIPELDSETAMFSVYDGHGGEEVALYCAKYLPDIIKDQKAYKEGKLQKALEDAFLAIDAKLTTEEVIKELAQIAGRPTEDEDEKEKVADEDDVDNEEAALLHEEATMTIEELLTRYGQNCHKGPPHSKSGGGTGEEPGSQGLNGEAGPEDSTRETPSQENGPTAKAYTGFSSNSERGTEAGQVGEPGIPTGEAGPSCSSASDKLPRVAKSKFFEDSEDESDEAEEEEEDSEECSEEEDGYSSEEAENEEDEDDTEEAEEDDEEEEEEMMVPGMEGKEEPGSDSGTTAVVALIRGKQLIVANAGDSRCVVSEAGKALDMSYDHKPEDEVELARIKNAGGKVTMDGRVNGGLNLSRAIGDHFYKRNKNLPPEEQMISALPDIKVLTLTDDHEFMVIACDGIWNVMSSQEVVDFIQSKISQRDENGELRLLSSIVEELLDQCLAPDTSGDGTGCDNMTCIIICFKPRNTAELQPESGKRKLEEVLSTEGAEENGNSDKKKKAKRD", "assay": "Binding affinity to PPM1G in human NCI-H358 cells at 1 uM by mass spectrometry based pull down assay", "type": "cell-based"}, "[7]": {"molecular_target": "Inosine-5'-monophosphate dehydrogenase 1 (Homo sapiens) (UniProt P20839)", "assay": "Binding affinity to IMPDH1 in human NCI-H23 cells at 1 uM by mass spectrometry based pull down assay", "type": "cell-based"}, "[8]": {"molecular_target": "Cyclin-G-associated kinase (Homo sapiens) (UniProt O14976)", "assay": "Binding affinity to GAK in human NCI-H23 cells at 1 uM by mass spectrometry based pull down assay", "type": "cell-based"}, "[9]": {"molecular_target": "T1, 80S Ribosome (Homo sapiens) (UniProt P08865+P42677+P62753+P15880+P23396+P61247+P62701+P22090+P46782+P62081+P62241+P46781+P46783+P62280+P25398+P62277+P62263+P62841+P62244+P62249+P08708+P62269+P39019+P60866+P63220+P62266+P62847+P62851+P62854+P62979+P62857+P62273+P62861+P39023+P36578+P46777+Q02878+P18124+P62424+P62917+P32969+P27635+P62906+P62913+P30050+P26373+P40429+P50914+P61313+P18621+Q07020+Q02543+P84098+P46778+P35268+P62829+P62750+P83731+P61254+P61353+P46776+P46779+P47914+P62888+P62899+P62910+P49207+P42766+P18077+Q9Y3U8+P83881+P61927+P61513+P63173+P62891+P62945+P05388+P05386)", "assay": "Binding affinity to RPS26 in human NCI-H358 cells at 1 uM by mass spectrometry based pull down assay", "type": "cell-based"}, "[10]": {"molecular_target": "RuvB-like 2 (Homo sapiens) (UniProt Q9Y230)", "sequence (Q9Y230 whole entry)": "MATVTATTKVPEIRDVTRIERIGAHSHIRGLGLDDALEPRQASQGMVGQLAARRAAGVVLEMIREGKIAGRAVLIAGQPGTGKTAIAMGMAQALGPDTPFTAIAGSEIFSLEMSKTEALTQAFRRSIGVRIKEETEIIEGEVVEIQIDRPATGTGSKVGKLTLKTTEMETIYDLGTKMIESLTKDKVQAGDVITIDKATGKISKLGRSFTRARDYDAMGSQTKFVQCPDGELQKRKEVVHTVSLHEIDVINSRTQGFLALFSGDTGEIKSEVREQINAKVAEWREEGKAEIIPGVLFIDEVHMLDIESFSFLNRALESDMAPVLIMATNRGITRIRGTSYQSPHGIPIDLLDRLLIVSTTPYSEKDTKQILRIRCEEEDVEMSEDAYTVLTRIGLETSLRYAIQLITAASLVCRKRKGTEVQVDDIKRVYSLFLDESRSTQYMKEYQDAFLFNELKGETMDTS", "assay": "Binding affinity to RUVBL2 in human NCI-H358 cells at 1 uM by mass spectrometry based pull down assay", "type": "cell-based"}, "[11]": {"molecular_target": "Methionine--tRNA ligase, cytoplasmic (Homo sapiens) (UniProt P56192)", "assay": "Binding affinity to MARS in human NCI-H358 cells at 1 uM by mass spectrometry based pull down assay", "type": "cell-based"}, "[12]": {"molecular_target": "TBC1 domain family member 15 (Homo sapiens) (UniProt Q8TC07)", "assay": "Binding affinity to TBC1D15 in human NCI-H23 cells at 1 uM by mass spectrometry based pull down assay", "type": "cell-based"}, "[13]": {"molecular_target": "Protein phosphatase 1G (Homo sapiens) (UniProt O15355)", "assay": "Binding affinity to PPM1G in human NCI-H23 cells at 1 uM by mass spectrometry based pull down assay", "type": "cell-based"}, "[14]": {"molecular_target": "Isocitrate dehydrogenase [NAD] subunit alpha, mitochondrial (Homo sapiens) (UniProt P50213)", "sequence (P50213 whole entry)": "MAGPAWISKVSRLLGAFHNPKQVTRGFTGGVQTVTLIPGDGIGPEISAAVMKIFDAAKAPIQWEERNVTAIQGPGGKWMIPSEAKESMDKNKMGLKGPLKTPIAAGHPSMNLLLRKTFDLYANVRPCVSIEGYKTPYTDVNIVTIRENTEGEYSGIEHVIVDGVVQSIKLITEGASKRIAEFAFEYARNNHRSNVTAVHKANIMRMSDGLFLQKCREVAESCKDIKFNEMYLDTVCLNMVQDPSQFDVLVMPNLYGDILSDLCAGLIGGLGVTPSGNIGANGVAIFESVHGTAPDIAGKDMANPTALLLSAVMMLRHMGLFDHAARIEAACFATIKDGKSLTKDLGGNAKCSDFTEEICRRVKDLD", "assay": "Binding affinity to IDH3A in human NCI-H358 cells at 1 uM by mass spectrometry based pull down assay", "type": "cell-based"}, "[15]": {"molecular_target": "Leucine-rich repeat-containing protein 15 (Homo sapiens) (UniProt Q8TF66)", "assay": "Binding affinity to LRRC15 in human NCI-H23 cells at 1 uM by mass spectrometry based pull down assay", "type": "cell-based"}, "[16]": {"molecular_target": "Monofunctional C1-tetrahydrofolate synthase, mitochondrial (Homo sapiens) (UniProt Q6UB35)", "assay": "Binding affinity to MTHFD1L in human NCI-H358 cells at 1 uM by mass spectrometry based pull down assay", "type": "cell-based"}, "[17]": {"molecular_target": "T1, 80S Ribosome (Homo sapiens)", "assay": "Binding affinity to RPL24 in human NCI-H23 cells at 1 uM by mass spectrometry based pull down assay", "type": "cell-based"}, "[18]": {"molecular_target": "Acidic leucine-rich nuclear phosphoprotein 32 family member B (Homo sapiens) (UniProt Q92688)", "sequence (Q92688 whole entry)": "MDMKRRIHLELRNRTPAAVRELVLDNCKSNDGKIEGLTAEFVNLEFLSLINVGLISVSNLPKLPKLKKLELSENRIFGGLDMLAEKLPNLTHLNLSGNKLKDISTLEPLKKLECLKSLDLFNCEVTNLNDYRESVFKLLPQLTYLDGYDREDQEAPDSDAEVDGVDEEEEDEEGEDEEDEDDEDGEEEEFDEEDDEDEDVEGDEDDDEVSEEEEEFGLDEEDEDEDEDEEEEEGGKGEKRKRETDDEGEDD", "assay": "Binding affinity to ANP32B in human NCI-H23 cells at 1 uM by mass spectrometry based pull down assay", "type": "cell-based"}, "[19]": {"molecular_target": "T1, 80S Ribosome (Homo sapiens)", "assay": "Binding affinity to RPL31 in human NCI-H23 cells at 1 uM by mass spectrometry based pull down assay", "type": "cell-based"}, "[20]": {"molecular_target": "Thymidylate synthase (Homo sapiens) (UniProt P04818)", "assay": "Binding affinity to TYMS in human NCI-H23 cells at 1 uM by mass spectrometry based pull down assay", "type": "cell-based"}, "[21]": {"molecular_target": "T1, 80S Ribosome (Homo sapiens)", "assay": "Binding affinity to RPS12 in human NCI-H358 cells at 1 uM by mass spectrometry based pull down assay", "type": "cell-based"}, "[22]": {"assay": "Increase in secretion of basic-FGF in IL-1alpha activated RA patient-derived synovial fibroblasts at 0.6 to 3 uM preincubated for 3 hrs followed by IL-1alpha stimulation measured after 18 hrs by sandwich immunoassay", "details": "human", "procedure,_shortened": "(§1)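 Primary human RA synovial fibroblasts (donor RA2159) seeded at 1000 viable cells/well, grown ~24 h at 37 °C/5% CO2, then starved overnight in basal medium and for a further ~4 h in basal medium with 0.1% BSA. Inhibitor or DMSO given 3 h before stimulation. Supernatants from two adjacent wells pooled as one replicate, biological duplicate. Luminex multiplex panels (48 analytes), diluted 1:3. Mock-supernatant background and spiked-ligand cross-reactivity controls included.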"}, "[23]": {"molecular_target": "Mitogen-activated protein kinase kinase kinase 11 (Homo sapiens) (UniProt Q16584)", "sequence (Q16584 whole entry, looked up)": "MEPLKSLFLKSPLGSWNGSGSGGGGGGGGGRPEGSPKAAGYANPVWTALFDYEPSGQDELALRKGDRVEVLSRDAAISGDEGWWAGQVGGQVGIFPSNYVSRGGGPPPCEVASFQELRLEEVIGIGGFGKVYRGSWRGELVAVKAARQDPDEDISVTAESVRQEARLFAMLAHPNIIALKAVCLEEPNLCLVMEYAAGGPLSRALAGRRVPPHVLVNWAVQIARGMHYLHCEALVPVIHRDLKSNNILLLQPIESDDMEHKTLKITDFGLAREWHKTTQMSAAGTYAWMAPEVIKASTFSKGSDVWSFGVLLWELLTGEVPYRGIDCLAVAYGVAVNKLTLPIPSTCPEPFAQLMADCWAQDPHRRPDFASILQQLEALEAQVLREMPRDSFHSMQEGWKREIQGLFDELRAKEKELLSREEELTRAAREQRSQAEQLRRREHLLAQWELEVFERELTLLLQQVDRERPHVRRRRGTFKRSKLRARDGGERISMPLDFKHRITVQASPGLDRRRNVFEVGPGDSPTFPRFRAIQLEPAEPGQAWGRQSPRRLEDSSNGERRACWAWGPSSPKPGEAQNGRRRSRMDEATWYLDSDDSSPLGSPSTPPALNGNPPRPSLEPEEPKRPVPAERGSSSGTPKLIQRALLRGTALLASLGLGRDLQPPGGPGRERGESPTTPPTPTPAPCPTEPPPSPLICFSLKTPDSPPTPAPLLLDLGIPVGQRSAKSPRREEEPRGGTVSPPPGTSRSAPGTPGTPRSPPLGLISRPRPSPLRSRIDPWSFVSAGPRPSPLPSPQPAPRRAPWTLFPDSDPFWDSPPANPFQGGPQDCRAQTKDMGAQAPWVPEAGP", "assay": "Inhibition of MLK3 in human SKCO1 cells at 1 uM after 4 hrs using biotin labeled DLKSNNILLLQPIESDDMEHK probe by mass-spectrometric analysis relative to control", "type": "cell-based"}, "[24]": {"assay": "Increase in secretion of basic-FGF in poly(I:C) activated RA patient-derived synovial fibroblasts at 0.6 to 3 uM preincubated for 3 hrs followed by poly(I:C) stimulation measured after 18 hrs by sandwich immunoassay", "details": "human", "procedure,_shortened": "as §1"}, "[25]": {"molecular_target": "NUAK family SNF1-like kinase 2 (Homo sapiens) (UniProt Q9H093)", "sequence (Q9H093 whole entry)": "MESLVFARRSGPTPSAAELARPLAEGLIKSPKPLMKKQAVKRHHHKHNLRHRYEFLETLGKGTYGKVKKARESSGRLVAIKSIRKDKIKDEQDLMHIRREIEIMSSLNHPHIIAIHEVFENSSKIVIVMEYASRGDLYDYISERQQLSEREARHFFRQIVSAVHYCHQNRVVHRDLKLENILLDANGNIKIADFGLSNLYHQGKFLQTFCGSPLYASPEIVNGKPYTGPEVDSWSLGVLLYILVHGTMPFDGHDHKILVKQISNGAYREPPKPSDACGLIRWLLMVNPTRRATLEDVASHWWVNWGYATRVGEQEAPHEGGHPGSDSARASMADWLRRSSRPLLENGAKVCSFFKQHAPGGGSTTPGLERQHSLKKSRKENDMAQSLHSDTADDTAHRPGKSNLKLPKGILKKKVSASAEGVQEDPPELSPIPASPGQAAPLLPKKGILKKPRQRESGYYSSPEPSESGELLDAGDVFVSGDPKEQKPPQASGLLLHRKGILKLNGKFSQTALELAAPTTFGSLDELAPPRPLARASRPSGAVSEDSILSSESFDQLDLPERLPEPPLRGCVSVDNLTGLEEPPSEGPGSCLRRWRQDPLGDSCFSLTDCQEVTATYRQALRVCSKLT", "assay": "Inhibition of NuaK2 in human SKCO1 cells at 1 uM after 4 hrs using biotin labeled LVAIKSIR probe by mass-spectrometric analysis relative to control", "type": "cell-based"}, "[26]": {"molecular_target": "Serine/threonine-protein kinase TBK1 (Homo sapiens) (UniProt Q9UHD2)", "assay": "Inhibition of TBK1 in human SKCO1 cells at 1 uM after 4 hrs using biotin labeled TGDLFAIKVFNNISFLRPVDVQMR probe by mass-spectrometric analysis relative to control", "type": "cell-based"}},
  "note": "The source made the active and inactive calls. The calls are words filed in the database; no cut-off is given here.",
  "data": [
    {"molecule": "C=CC(=O)Nc1ccccc1Nc1nc(Nc2ccc(N3CCN(CCOCCOCCOCCNC(=O)CCCC[C@@H]4SC[C@@H]5NC(=O)N[C@@H]54)CC3)cc2)ncc1Cl", "values": [
      {"measurement": "Activity", "setting": "[1]", "value": "Active"},
      {"measurement": "Activity", "setting": "[2]", "value": "Active"},
      {"measurement": "Activity", "setting": "[3]", "value": "Active"},
      {"measurement": "Activity", "setting": "[4]", "value": "Active"},
      {"measurement": "Activity", "setting": "[5]", "value": "Active"},
      {"measurement": "Activity", "setting": "[6]", "value": "Active"},
      {"measurement": "Activity", "setting": "[7]", "value": "Active"},
      {"measurement": "Activity", "setting": "[8]", "value": "Active"},
      {"measurement": "Activity", "setting": "[9]", "value": "Active"},
      {"measurement": "Activity", "setting": "[10]", "value": "Active"},
      {"measurement": "Activity", "setting": "[11]", "value": "Active"},
      {"measurement": "Activity", "setting": "[12]", "value": "Active"},
      {"measurement": "Activity", "setting": "[13]", "value": "Active"},
      {"measurement": "Activity", "setting": "[14]", "value": "Active"},
      {"measurement": "Activity", "setting": "[15]", "value": "Active"},
      {"measurement": "Activity", "setting": "[16]", "value": "Active"},
      {"measurement": "Activity", "setting": "[17]", "value": "Active"},
      {"measurement": "Activity", "setting": "[18]", "value": "Active"},
      {"measurement": "Activity", "setting": "[19]", "value": "Active"},
      {"measurement": "Activity", "setting": "[20]", "value": "Active"},
      {"measurement": "Activity", "setting": "[21]", "value": "Active"}
    ]},
    {"molecule": "COc1cc(O)c2c(c1)/C=C/C[C@H](O)[C@H](O)C(=O)/C=C\\C[C@H](C)OC2=O", "values": [
      {"measurement": "Activity", "setting": "[22]", "value": "Non-Toxic"},
      {"measurement": "inhibition", "setting": "[23]", "value": -1.7, "unit": "%"},
      {"measurement": "Activity", "setting": "[24]", "value": "Non-Toxic"}
    ]},
    {"molecule": "C=CC(=O)Nc1ccccc1Nc1nc(Nc2ccc(N3CCN(C)CC3)cc2)ncc1Cl", "values": [
      {"measurement": "inhibition", "setting": "[25]", "value": 53.3, "unit": "%"},
      {"measurement": "inhibition", "setting": "[26]", "value": 61, "unit": "%"}
    ]}
  ]
}
